From ChEMBL document CHEMBL1130179, “DNA gyrase inhibitory and antimicrobial activities of some diphenic acid monohydroxamides” (J Med Chem, 1997)
≈ marks a conversion by molar mass, not a printed value. Peptide text beside a SMILES is read from it.

How the values were obtained:
[1] = system: Staphylococcus epidermidis; experiment: Minimum inhibitory concentration of compound against OC2603 Staphylococcus epidermidis strain; type: functional
In short: (§1)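 Broth microdilution in Luria broth for Gram-positives, 2-fold series 0.015–1000 µg/mL, inoculum about 5 × 10^5 CFU/mL. Incubated overnight at 35 °C; MIC = lowest well concentration with no visible growth.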

Escherichia coli [2] = experiment: Minimum inhibitory concentration of compound against Escherichia coli; type: functional
In short: (§2)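 Broth microdilution in Mueller Hinton broth for Gram-negatives, 2-fold series 0.015–1000 µg/mL, inoculum about 5 × 10^5 CFU/mL. Incubated overnight at 35 °C; MIC = lowest well with no visible growth. Some tests included polymyxin B nonapeptide at a level with no antibacterial activity of its own, compared with PMBN-free controls.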

Staphylococcus aureus = experiment: Minimum inhibitory concentration of compound against OC6538 Staphylococcus aureus strain; type: functional; in short: as §1
Escherichia coli [3] = experiment: Minimum inhibitory concentration of compound against KL-16 Escherichia coli strain; type: functional; in short: as §2
Escherichia coli [4] = experiment: Minimum inhibitory concentration of compound against Escherichia coli KL-16 strain; type: functional; in short: as §2
[5] = system: DNA gyrase (Escherichia coli); experiment: Inhibition of cleavable complex ability of DNA gyrase in Escherichia coli

Row | Compound | MIC [1] [µg/mL] | MIC (Escherichia coli [2]) [µg/mL] | MIC (Staphylococcus aureus) [µg/mL] | MIC (Escherichia coli [3]) [µg/mL] | MIC (Escherichia coli [4]) [µg/mL] | CC50 [5] [µg/mL]
1 | CCn1cc(C(=O)O)c(=O)c2ccc(C)nc21 [NALIDIXIC ACID] | 250 (≈ 1080 µM) | 1 (≈ 4.31 µM) | 500 (≈ 2150 µM) | 8 (≈ 34.4 µM) |  | 
2 | CC(C)C[C@@H]1NC(=O)[C@@H](Cc2ccccc2)NC(=O)[C@H](CCN)NC(=O)[C@@H](NC(=O)[C@H](CCN)NC(=O)[C@@H](N)[C@@H](C)O)CCNC(=O)[C@H]([C@@H](C)O)NC(=O)[C@H](CCN)NC(=O)[C@H](CCN)NC1=O (HELM PEPTIDE1{T.[Dab].[Dab].[Dab].[dF].L.[Dab].[Dab].T}$PEPTIDE1,PEPTIDE1,3:R3-9:R2$$$V2.0) |  | 500 (≈ 519 µM) |  |  | > 500 | 
3 | CC(c1ccc2c(ccc3ccccc32)c1)N(O)C(=O)c1ccccc1-c1ccccc1C(=O)O (stereo not drawn) | 31.2 (≈ 67.7 µM) | 31.2 (≈ 67.6 µM) | 31.2 (≈ 67.7 µM) | > 1000 |  | 97.7 (≈ 212 µM)
4 | CC(c1ccc2c(c1)Nc1ccccc1S2)N(O)C(=O)c1ccccc1-c1ccccc1C(=O)O (stereo not drawn) | 62.5 (≈ 130 µM) | > 1000 | 62.5 (≈ 130 µM) | > 1000 |  | 750 (≈ 1550 µM)

Now from value to compound, other results behind:

Row | MIC [1] [µg/mL] | MIC (Escherichia coli [2]) [µg/mL] | MIC (Staphylococcus aureus) [µg/mL] | MIC (Escherichia coli [3]) [µg/mL] | MIC (Escherichia coli [4]) [µg/mL] | Compound | CC50 [5] [µg/mL]
5 | 15.6 (≈ 32.7 µM) | > 1000 | 15.6 (≈ 32.7 µM) | > 1000 |  | CC(c1ccc2oc(-c3ccccc3)cc2c1)N(O)C(=O)c1ccccc1-c1ccccc1C(=O)O (stereo not drawn) | 62.5 (≈ 131 µM)
6 | 1000 (≈ 2210 µM) | > 1000 | 1000 (≈ 2210 µM) | > 1000 |  | COc1cc(C(C)N(O)C(=O)c2ccccc2-c2ccccc2C(=O)O)cc(OC)c1OC (stereo not drawn) | 
7 | 500 (≈ 959 µM) | > 1000 | 500 (≈ 959 µM) | > 1000 |  | CC(c1ccc(N2CCN(c3ccccc3)CC2)cc1)N(O)C(=O)c1ccccc1-c1ccccc1C(=O)O (stereo not drawn) | 
8 | 1000 (≈ 2770 µM) | 1000 (≈ 2770 µM) | 1000 (≈ 2770 µM) | > 1000 |  | CC(c1ccccc1)N(O)C(=O)c1ccccc1-c1ccccc1C(=O)O (stereo not drawn) | 
